Compound activity as filed in PubChem BioAssay.
Compounds with a hit are over-represented: about 8.9% of the library has one in this group of screens.
Lmaj promast = Leishmania major promastigote growth inhibition, primary screen; Leishmania major promastigotes, resazurin fluorescence viability; inhibition, % at 10 µM; actives 9% (n = 200,000); in the data active means inhibition above about 50%;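 further: promastigotes grown with compound for 44 hours at 28 °C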
HSV augment = enhancers of HSV replication in host cells, fold increase, host cell viability | maximum fold increase | actives 0.005% (n = 220,000) | AID 1956, 2009 | HSV replication augmentation in cells; in the data active means maximum fold increase above about 1.5; inconclusive means no clear call, values can overlap the other calls; tested in PC3 cells
MT stabilize HCS = microtubule stabilizers in HeLa cells, primary screen, imaging, high-content imaging; AID 2205, 2009; actives 0.83% (n = 200,000); HeLa tubulin immunostaining HCS, 24 h; share of cells brighter than vehicle mean+2SD; % tubulin-high responders, % at 10 µM;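 active means plate Z-score above 3 for both tubulin-high and condensed-nucleus cell shares, with cell loss under 80%, at 10 µM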;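 further: anti alpha tubulin signal scored within the nucleus-defined area of each cell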
b-catenin transl = modulators of beta-catenin nuclear translocation, primary screen, imaging, HeLa cells, immunofluorescence, high-content; nuclear translocation activity, % at 5 µM; actives 0.3% (n = 190,000); AID 1665, 2009;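 active means nuclear translocation activity above 50% at 5 µM, with a well cell count of 50 or more; inconclusive means wells under 50 cells across six images, flagged as toxic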;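 further: per-cell ratio of nuclear to cytoplasmic median beta-catenin stain intensity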
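assay system = human HeLa cells, endogenous beta-catenin | times = compound treatment 24 h, 37°C, 5% CO2 | detection = Anti-beta-catenin immunofluorescence on PFA-fixed, Triton-permeabilized cells, DAPI nuclei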
Dynein cargo inh = inhibitors of GR-EGFP nuclear translocation, primary screen, dynein cargo transport inhibitor project, imaging, high-content, 3617.4 mouse cells; test concentration mostly 20 µM; stimulated with dexamethasone, 1 µM; hits give low values; z-score, hits read low; actives 0.47% (n = 220,000); AID 1381, 2008;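 active means plate z-score of nuclear minus cytoplasmic receptor signal below a set negative limit, without overly bright fluorescence or cell loss, cut at about -3.5 in these data, passing the limit was not always enough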;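 further: z-score of nuclear minus cytoplasmic ring GR-EGFP intensity difference per well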
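Buffer or medium: tet-free, stripped-serum medium; Also added: dexamethasone, 1.0 µM final; Technique: high-content fluorescence imaging after fixation; Times: 48 h induction, 1 h compound, 30 min dex at 37 °C; Read-out: per-cell GR-EGFP intensity, nucleus versus surrounding cytoplasmic ring, well-averaged.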
A number is an active result; 0 = inactive; ? = inconclusive; - = no result given.

SMILES	Lmaj promast	HSV augment	MT stabilize HCS	b-catenin transl	Dynein cargo inh
O=C(/C=C/c1cccc(F)c1)Nc1ccc(S(=O)(=O)Nc2ncccn2)cc1	-	0	-	0	0
O=C(Nc1nccs1)c1ccc(COc2ccccc2Cl)o1	0	0	0	0	0
S=C(Nc1ccccc1)Nc1nc2ccccc2n1CCOc1ccc(Cl)cc1	66.4	0	0	0	0
COc1ccc(NS(=O)(=O)c2cc(OCC(N)=O)c(C)cc2Cl)cc1	76.0	0	0	0	0
CC(C)CCn1c(O)c(N=NC(=O)Cn2ccc(C(F)(F)F)n2)c2ccccc21	52.1	0	0	0	0
CCC(c1nnnn1Cc1ccco1)N(Cc1ccccc1OC)Cc1cc2cc(C)ccc2[nH]c1=O (centres undefined)	0	0	0	0	0
Cc1ccc2nc(-c3ccc(NC(=O)CN4C(=O)c5ccccc5C4=O)cc3)sc2c1	0	0	0	0	0
Cc1cccc(C)c1NC(=O)c1ccc(-c2ccc(Cl)cc2Cl)o1	91.0	0	0	0	0
COC(=O)NCC(c1cccnc1)N1CCN(c2ccccc2)CC1 (centres undefined)	0	0	0	0	0
COc1cc(S(=O)(=O)Nc2cccnc2)ccc1F	0	0	0	0	0
CCOC(=O)N1CCN(C(=O)c2ccccc2Oc2ccccc2)CC1	0	0	0	0	0
Cc1cccc(NC(=S)N(CCN(C)C)Cc2cc3cccc(C)c3[nH]c2=O)c1	95.2	0	0	0	0
CCOc1ccccc1NC(=S)NC1CCCCC1	92	0	0	0	0
CC(C)(C)c1cc(C(c2cccnc2)N2CCN(CCO)CC2)cc(C(C)(C)C)c1O (centres undefined)	100	0	0	-	0
Cn1c(Cn2nnc3ccccc32)nnc1SCC(=O)N1c2ccccc2Sc2ccccc21	0	0	0	0	0
COC(=O)N/N=C/c1cn(CCCOc2ccccc2)c2ccccc12	54	0	0	0	0
c1ccc(-c2ccc(-n3ccnc3)cc2)cc1	0	0	0	0	0
CCOC(=O)c1ccc(OS(=O)(=O)c2ccccc2)c(OC)c1	92	0	0	0	0
O=C1NC(=O)/C(=C/c2cccc([N+](=O)[O-])c2)N1	-	0	-	0	0
OC(CN1CCN(Cc2ccccc2)CC1)c1ccccc1 (centres undefined)	69	0	0	0	0
Cc1cccc2c1[nH]c1nc(N/N=C\c3ccco3)nnc12	61.0	-	0	0	0
COc1ccc(S(=O)(=O)n2nc(-c3cc(OC)c(OC)c(OC)c3)cc2N)cc1OC	0	0	0	0	0
C=CCN(c1ccccc1)S(=O)(=O)c1c(C)[nH]c(=O)[nH]c1=O	0	0	0	0	0
COc1cc(/C=N/NC(=O)CCn2cnc(-c3ccccc3)c2-c2ccccc2)ccc1O	0	0	0	0	0
O=C(Nc1cc(Cl)ccc1O)c1cc2n(n1)C(C(F)(F)F)CC(c1ccc3c(c1)OCO3)N2 (centres undefined)	84	0	0	0	0
SMILES	Lmaj promast	HSV augment	MT stabilize HCS	b-catenin transl	Dynein cargo inh
COc1ccccc1-c1nnc(SC(C(=O)c2c[nH]c3ccccc23)c2ccccc2)n1C (centres undefined)	0	0	0	0	0
Cc1ccc(CCc2nnc(SCC(=O)Nc3ccccc3Cl)n2-c2ccccc2)o1	0	0	0	0	0
COc1ccc(OC)c(C2C=C(C34CC5CC(CC(C5)C3)C4)NC(=S)N2)c1 (centres undefined)	99	0	0	0	0
Cc1ccc(SCC(=O)Nc2ccc(N3CCN(C)CC3)c(F)c2)c(C)c1	100.1	0	0	0	0
O=C(CN1CCN(C/C=C/c2ccccc2)CC1)Nc1ccccc1C(=O)NC1CC1	-	0	-	0	0
CC(=O)c1cccc(NC(=O)c2cc(-c3ccc(C)cc3)on2)c1	62.3	0	0	0	0
CC(C)c1ccc(-c2nn(-c3ccccc3)cc2C2C(C#N)=C(N)OC3=C2C(=O)CC(C)(C)C3)cc1 (centres undefined)	77.5	0	0	-	0
COc1c(C)cc(C(=O)C2CCCN(C(=O)c3ccc4cc[nH]c4c3)C2)cc1C (centres undefined)	64.6	0	0	0	0
COc1ccc(C2NC(=S)N(c3ccccc3)C(C)=C2C(=O)Nc2ccccc2)cc1 (centres undefined)	100	0	0	-	0
CCC(=O)Nc1cc(ON=C(C)C)cc([N+](=O)[O-])c1	0	0	0	-	0
O=C(CCS(=O)(=O)Cc1ccc(Cl)cc1)NCCCN1CCOCC1	89	0	0	0	0
COc1ccc(C(=O)CSC2=C(C#N)C3(CCCCC3)C(C#N)=C(N)N2)cc1	58	0	0	0	0
C/C(CCC12CC3CC(CC(C3)C1)C2)=N\NC(N)=S	100.5	0	0	-	0
Cc1ccc(NC(=O)CSc2ncnc3ccccc23)cc1S(=O)(=O)N1CCCCC1	0	0	0	0	0
COc1cccc(/C=N/NC(=O)c2[nH]c(C)c(C(=O)N/N=C/c3cccc(OC)c3O)c2C)c1O	91.3	0	0	0	0
CCOC(=O)C1=C(C)Nc2nnnn2C1c1ccc(OC)c(Br)c1 (centres undefined)	90.9	0	0	0	0
N#Cc1c(NC(=O)CSc2ncnc3c2cnn3-c2ccccc2Cl)sc2c1CCCC2	0	0	0	-	0
c1ccc(COc2ccc(OCCN3CCCC3)cc2)cc1	100.3	-	0	0	0
CCOC(=O)c1ccc(NC(=O)Nc2ccc(F)cc2)cc1	96	?	0	-	0
O=C(NCC(c1cccnc1)N1CCN(c2ccccc2)CC1)C1CCCCC1 (centres undefined)	74	0	0	-	0
CN(C)CCCN(C(=O)c1sc2ccccc2c1Cl)c1nc2ccc(F)cc2s1	71.7	0	0	-	0
CCN(CC)C(=O)CSc1nc2cc(OC)c(OC)cc2c(=O)n1Cc1ccc(Cl)cc1	0	0	0	0	0
O=C(/C=C/c1ccccc1)Nn1cnc2ccccc2c1=O	0	0	0	0	0
COc1ccc(C2/C=C\CN(C(=O)Oc3ccccc3)CC(=O)N2Cc2ccc(F)cc2)cc1 (centres undefined)	-	0	-	0	0
CC(=O)Nc1cc(C)nn1-c1nc(C)cc(C)n1	0	0	0	0	0
SMILES	Lmaj promast	HSV augment	MT stabilize HCS	b-catenin transl	Dynein cargo inh
COc1cccc(CSc2nc3cc4c(cc3cc2C)OCCO4)c1	57	0	0	-	0
CC(C)c1c(O)cc(-c2ccncc2)n(-c2ccc(Cl)cc2)c1=O	54	0	0	0	0
Cc1cccc(N(CC(=O)Nc2ccccc2F)S(C)(=O)=O)c1	0	0	0	-	0
COc1ccc(OC)c(NC(=O)c2cc3n(n2)C(C(F)(F)F)CC(c2ccc4c(c2)OCO4)N3)c1 (centres undefined)	0	0	0	0	0
COc1c(Cl)cc(C(=O)Nc2ccccc2C(=O)O)cc1Cl	0	0	0	0	0
C/C(CS(=O)(=O)c1ccccc1)=N\O	0	0	0	0	0
O=C(CNC(=O)c1ccncc1)N/N=C/c1ccc(O)cc1O	-	0	-	0	0
COc1ccc2[nH]c(=O)c(CN(C(=O)c3ccccn3)C3CCCCC3)cc2c1	0	0	0	-	0
CC(=O)Nc1ccc(NC(=O)c2ccc(C)c(S(=O)(=O)Nc3cccc(C)c3)c2)cc1	0	0	0	0	0
O=C(c1ccco1)N1CCN(C(=O)N2c3ccccc3Sc3ccccc32)CC1	0	0	14	0	0
